According to ChEMBL document CHEMBL1177876, “Design and synthesis of 10-alkoxy-5, 6-dihydro-triazolo[4,3-d]benzo[f][1,4]oxazepine derivatives with anticonvulsant activity” (Eur J Med Chem, 2010):
Activity calls are given as the source filed them.

Assays:
[1] = test system: Mus musculus; assay: Anticonvulsant activity in mouse assessed as protection against maximal electroshock-induced seizures at 100 mg/kg, ip measured after 0.5 hrs; type: functional, organism-based; parameters: dose 100 mg/kg
How it was run: (§1)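 Phase-I MES screen in KunMing mice, 18–22 g. Compounds dissolved in DMSO and given i.p. at 30, 100 or 300 mg/kg. The MES test followed the NIH ADD protocol and was read at 0.5 h and 4 h after dosing. Six mice per group, scored as number protected/number tested.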

[2] = test system: Mus musculus; assay: Anticonvulsant activity in mouse assessed as protection against maximal electroshock-induced seizures at 300 mg/kg, ip measured after 4 hrs; type: functional, organism-based; parameters: dose 300 mg/kg; how it was run: as §1
[3] = test system: Mus musculus; assay: Anticonvulsant activity in mouse assessed as protection against maximal electroshock-induced seizures at 100 mg/kg, ip measured after 4 hrs; type: functional, organism-based; parameters: dose 100 mg/kg; how it was run: as §1
[4] = test system: Mus musculus; assay: Anticonvulsant activity in mouse assessed as protection against maximal electroshock-induced seizures at 30 mg/kg, ip measured after 4 hrs; type: functional, organism-based; parameters: dose 30 mg/kg; how it was run: as §1
[5] = test system: Mus musculus; assay: Anticonvulsant activity in mouse assessed as protection against maximal electroshock-induced seizures at 10 mg/kg, ip measured after 4 hrs; type: functional, organism-based; parameters: dose 10 mg/kg
[6] = test system: Mus musculus; assay: Anticonvulsant activity in ip dosed mouse assessed as protection against maximal electroshock-induced seizures; type: functional
How it was run: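 KunMing mice, 18–22 g, compounds in DMSO, given i.p. at a range of doses, groups of 10. MES test per NIH ADD program. Read-out was seizure protection, with at least three points in the 10–90% range.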

[7] = Neurotoxicity in ip dosed mouse assessed as time spent on rotarod by rotarod test; type: toxicity, organism-based; settings: in vivo
How it was run: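 Rotarod neurotoxicity in KunMing mice, 18–22 g, compounds in DMSO given i.p. Mice were pretrained on a 3.2 cm diameter rod at 10 rpm. Toxicity was defined as failure to stay on the rod for at least 1 min in each trial.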

[8] = species: Mus musculus; assay: Protective index, ratio of TD50 for mouse by rotarod test to ED50 for mouse by MES test; type: functional
[9] = test system: Mus musculus; assay: Anticonvulsant activity in mouse assessed as protection against maximal electroshock-induced seizures at 10 mg/kg, ip measured after 0.5 hrs; type: functional, organism-based; parameters: dose 10 mg/kg
[10] = test system: Mus musculus; assay: Anticonvulsant activity in mouse assessed as protection against maximal electroshock-induced seizures at 30 mg/kg, ip measured after 0.5 hrs; type: functional, organism-based; parameters: dose 30 mg/kg; how it was run: as §1
[11] = test system: Mus musculus; assay: Anticonvulsant activity in mouse assessed as pentylenetetrazole-induced clonic seizures at 30 mg/kg, ip administered 30 mins before pentylenetetrazole challenge measured after 0.5 hrs; type: functional; settings: route intraperitoneal
[12] = test system: Mus musculus; assay: Anticonvulsant activity in mouse assessed as pentylenetetrazole-induced tonic seizures at 30 mg/kg, ip administered 30 mins before pentylenetetrazole challenge measured after 0.5 hrs; type: functional; settings: route intraperitoneal
[13] = test system: Mus musculus; assay: Anticonvulsant activity in mouse assessed as isoniazid-induced clonic seizures at 30 mg/kg, ip administered 30 mins before isoniazid challenge measured after 1 hr; type: functional; settings: route intraperitoneal
[14] = test system: Mus musculus; assay: Anticonvulsant activity in mouse assessed as isoniazid-induced tonic seizures at 30 mg/kg, ip administered 30 mins before isoniazid challenge measured after 1 hr; type: functional; settings: route intraperitoneal
[15] = test system: Mus musculus; assay: Anticonvulsant activity in mouse assessed as 3-mercaptopropionic acid-induced clonic seizures at 30 mg/kg, ip administered 30 mins before 3-mercaptopropionic acid challenge measured after 0.5 hrs; type: functional; settings: route intraperitoneal
How it was run: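 Mice, 10 per group, dosed i.p. with 30 mg/kg. 30 min later they received 3-mercaptopropionic acid 60 mg/kg sc in saline. Each mouse was observed alone for 0.5 h for seizures.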

[16] = test system: Mus musculus; assay: Anticonvulsant activity in mouse assessed as 3-mercaptopropionic acid-induced tonic seizures at 30 mg/kg, ip administered 30 mins before 3-mercaptopropionic acid challenge measured after 0.5 hrs; type: functional; settings: route intraperitoneal
How it was run: (§2)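 KunMing mice (18–22 g) in groups of 10 received the test agent, dissolved in DMSO, i.p. 30 min before challenge. The challenge was 3-mercaptopropionic acid, 60 mg/kg in saline, given s.c. Mice were then held in individual cages and observed for 0.5 h for seizures and death.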

[17] = test system: Mus musculus; assay: Anticonvulsant activity in mouse assessed as 3-mercaptopropionic acid-induced death at 30 mg/kg, ip administered 30 mins before 3-mercaptopropionic acid challenge measured after 0.5 hrs; type: functional; settings: route intraperitoneal; how it was run: as §2
[18] = test system: Mus musculus; assay: Anticonvulsant activity in mouse assessed as thiosemicarbazide-induced clonic seizures at 30 mg/kg, ip administered 30 mins before thiosemicarbazide challenge measured after 2.5 hrs; type: functional; settings: route intraperitoneal
How it was run: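 Thiosemicarbazide challenge, 50 mg/kg i.p., given 30 min after 30 mg/kg i.p. test compound. Mice, 10 per group, were caged individually and observed for 2.5 h. Clonic and tonic seizures and lethality were recorded.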

[19] = test system: Mus musculus; assay: Anticonvulsant activity in mouse assessed as thiosemicarbazide-induced tonic seizures at 30 mg/kg, ip administered 30 mins before thiosemicarbazide challenge measured after 2.5 hrs; type: functional; settings: route intraperitoneal
How it was run: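 Mice (KunMing, 18–22 g, n = 10 per group) were pretreated i.p. with compound in DMSO. After 30 min, thiosemicarbazide was given at 50 mg/kg i.p. Animals were caged individually and observed for 2.5 h, and the number of clonic seizures, tonic seizures and deaths was recorded.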

[20] = test system: Mus musculus; assay: Anticonvulsant activity in mouse assessed as bicuculline-induced clonic seizures at 30 mg/kg, ip administered 30 mins before bicuculline challenge measured after 0.5 hrs; type: functional; settings: route intraperitoneal
How it was run: (§3)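 Bicuculline 2.7 mg/kg sc, injected 15–45 min after preparation, given 30 min after 30 mg/kg i.p. test compound. Mice, 10 per group, were isolated and watched for at least 30 min for clonic and tonic seizures and lethality.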

[21] = test system: Mus musculus; assay: Anticonvulsant activity in mouse assessed as bicuculline-induced tonic seizures at 30 mg/kg, ip administered 30 mins before bicuculline challenge measured after 0.5 hrs; type: functional; settings: route intraperitoneal; how it was run: as §3
[22] = test system: Mus musculus; assay: Anticonvulsant activity in mouse assessed as bicuculline-induced death at 30 mg/kg, ip administered 30 mins before bicuculline challenge measured after 0.5 hrs; type: functional; settings: route intraperitoneal
How it was run: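 Groups of 10 KunMing mice (18–22 g) were dosed i.p. with compound in DMSO. After 30 min they received bicuculline, 2.7 mg/kg s.c., injected within 15–45 min of preparation because of its instability. Mice were isolated and watched for at least 30 min, and clonic seizures, tonic seizures and lethality were recorded.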

Brc1ccccc1COc1ccc2c(c1)-c1nncn1CCO2
Activity [1]: Active
Activity [2]: inactive
Activity [3]: inactive
Activity [4]: inactive
Activity [5]: inactive
ED50 [6]: 41.7 mg/kg
TD50 [7]: 110 mg/kg
PI [8]: 2.6

Fc1cccc(COc2ccc3c(c2)-c2nncn2CCO3)c1
Activity [1]: Active
Activity [2]: inactive
Activity [3]: inactive
Activity [4]: inactive
Activity [5]: inactive
ED50 [6]: 23.7 mg/kg
TD50 [7]: 76 mg/kg
PI [8]: 3.2

Clc1ccccc1COc1ccc2c(c1)-c1nncn1CCO2
Activity [1]: Active
Activity [2]: inactive
Activity [3]: inactive
Activity [4]: inactive
Activity [5]: inactive
ED50 [6]: 38.3 mg/kg
TD50 [7]: 91.3 mg/kg
PI [8]: 2.4

Cc1ccc(COc2ccc3c(c2)-c2nncn2CCO3)cc1
Activity [1]: Active
Activity [2]: inactive
Activity [3]: inactive
Activity [4]: inactive
Activity [5]: inactive
ED50 [6]: > 100 mg/kg

CCCCCCOc1ccc2c(c1)-c1nncn1CCO2
Activity [1]: Active
Activity [9]: Active
Activity [2]: inactive
Activity [3]: inactive
Activity [4]: inactive
Activity [5]: inactive
ED50 [6]: 10 mg/kg
TD50 [7]: 60 mg/kg
PI [8]: 6

CCCCCCCOc1ccc2c(c1)-c1nncn1CCO2
Activity [1]: Active
Activity [10]: Active
Activity [9]: Active
Activity [2]: inactive
Activity [3]: inactive
Activity [4]: inactive
Activity [5]: inactive
ED50 [6]: 6.9 mg/kg
TD50 [7]: 65.7 mg/kg
PI [8]: 9.5
Activity [11]: 80%
Activity [12]: 0%
Activity [13]: 0%
Activity [14]: 0%
Activity [15]: 100%
Activity [16]: 0%
Activity [17]: 20%
Activity [18]: 100%
Activity [19]: 30%
Activity [20]: 100%
Activity [21]: 0%

c1ccc(COc2ccc3c(c2)-c2nncn2CCO3)cc1
Activity [1]: Active
Activity [10]: Active
Activity [2]: inactive
Activity [3]: inactive
Activity [4]: inactive
Activity [5]: inactive
ED50 [6]: 16.4 mg/kg
TD50 [7]: 76 mg/kg
PI [8]: 4.6

Clc1ccc(COc2ccc3c(c2)-c2nncn2CCO3)cc1
Activity [1]: Active
Activity [2]: inactive
Activity [3]: inactive
Activity [4]: inactive
Activity [5]: inactive
ED50 [6]: 60 mg/kg
TD50 [7]: 110 mg/kg
PI [8]: 1.8

CCOc1ccc2c(c1)-c1nncn1CCO2
Activity [1]: Active
Activity [2]: inactive
Activity [3]: inactive
Activity [4]: inactive
Activity [5]: inactive
ED50 [6]: > 100 mg/kg

COc1ccc(COc2ccc3c(c2)-c2nncn2CCO3)cc1
Activity [1]: Active
Activity [2]: inactive
Activity [3]: inactive
Activity [4]: inactive
Activity [5]: inactive
ED50 [6]: > 100 mg/kg

COc1ccc2c(c1)-c1nncn1CCO2
Activity [2]: inactive
Activity [3]: inactive
Activity [4]: inactive
Activity [5]: inactive
ED50 [6]: > 100 mg/kg

CCCCOc1ccc2c(c1)-c1nncn1CCO2
Activity [1]: Active
Activity [9]: Active
Activity [2]: inactive
Activity [3]: inactive
Activity [4]: inactive
Activity [5]: inactive
ED50 [6]: 11 mg/kg
TD50 [7]: 45.6 mg/kg
PI [8]: 4.2

Brc1cccc(COc2ccc3c(c2)-c2nncn2CCO3)c1
Activity [1]: Active
Activity [2]: inactive
Activity [3]: inactive
Activity [4]: inactive
Activity [5]: inactive
ED50 [6]: 25 mg/kg
TD50 [7]: 91.3 mg/kg
PI [8]: 3.6

CCCOc1ccc2c(c1)-c1nncn1CCO2
Activity [1]: Active
Activity [2]: inactive
Activity [3]: inactive
Activity [4]: inactive
Activity [5]: inactive
ED50 [6]: 19 mg/kg
TD50 [7]: 54.8 mg/kg
PI [8]: 2.9

CCCCCCCCOc1ccc2c(c1)-c1nncn1CCO2
Activity [1]: Active
Activity [9]: Active
Activity [2]: inactive
Activity [3]: inactive
Activity [4]: inactive
Activity [5]: inactive
ED50 [6]: 11 mg/kg
TD50 [7]: 63.4 mg/kg
PI [8]: 5.8

Fc1ccc(COc2ccc3c(c2)-c2nncn2CCO3)cc1
Activity [1]: Active
Activity [2]: inactive
Activity [3]: inactive
Activity [4]: inactive
Activity [5]: inactive
ED50 [6]: 27.4 mg/kg
TD50 [7]: 63.4 mg/kg
PI [8]: 2.3

CCCCCOc1ccc2c(c1)-c1nncn1CCO2
Activity [1]: Active
Activity [9]: Active
Activity [2]: inactive
Activity [3]: inactive
Activity [4]: inactive
Activity [5]: inactive
ED50 [6]: 15.8 mg/kg
TD50 [7]: 60 mg/kg
PI [8]: 3.8

Fc1ccccc1COc1ccc2c(c1)-c1nncn1CCO2
Activity [1]: Active
Activity [10]: Active
Activity [2]: inactive
Activity [3]: inactive
Activity [4]: inactive
Activity [5]: inactive
ED50 [6]: 18 mg/kg
TD50 [7]: 91.3 mg/kg
PI [8]: 5.1

Brc1ccc(COc2ccc3c(c2)-c2nncn2CCO3)cc1
Activity [1]: Active
Activity [2]: inactive
Activity [3]: inactive
Activity [4]: inactive
Activity [5]: inactive
ED50 [6]: > 100 mg/kg

Clc1cccc(COc2ccc3c(c2)-c2nncn2CCO3)c1
Activity [1]: Active
Activity [2]: inactive
Activity [3]: inactive
Activity [4]: inactive
Activity [5]: inactive
ED50 [6]: 82.2 mg/kg
TD50 [7]: 127 mg/kg
PI [8]: 1.5

NC(=O)N1c2ccccc2C=Cc2ccccc21 [CARBAMAZEPINE]
PI [8]: 6.4
Activity [11]: 100%
Activity [12]: 0%
Activity [13]: 60%
Activity [14]: 0%
Activity [15]: 100%
Activity [16]: 0%
Activity [18]: 100%
Activity [19]: 0%
Activity [20]: 100%
Activity [21]: 0%
Activity [22]: 20%
